# Shown are actives, neighbours in structure and some others; about 2.2% of the full set was active somewhere.
# dFosB act: activators of delta FosB homodimer, primary screen, biochemical, fluorescence polarization, TAMRA-CDK5 oligo, single point | Protein FosB (Mus musculus), P13346 | purified delta FosB; percent of positive-control signal above neutral wells | activation, % at 25 µM | 340,000 tested, 0.99% active | AID 493131, 2011;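 active = mean activation above about 17%, with every replicate also reaching it, limit read from the data, passing the limit was not always enough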
# DYRK1A inh: rat Dyrk1A kinase inhibitors, primary screen, biochemical, single point, plate reader; 310,000 tested, 0.43% active; ADP-Glo luminescence, NFATc1 peptide; inhibition, % at 12.5 µM; AID 504441, 2011; Dual specificity tyrosine-phosphorylation-regulated kinase 1A (Rattus norvegicus), Q63470; in the data active = inhibition above about 50%
# CAL PDZ FP-1: untagged CAL PDZ binding inhibitors, primary screen, biochemical, fluorescence polarization, HTS. Golgi-associated PDZ and coiled-coil motif-containing protein (Homo sapiens), Q9HD26. purified CAL PDZ, TMR-peptide fluorescence polarization, 1 h. inhibition, % at 24.9 µM. 300,000 tested, 0.92% active. AID 602252, 2012;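 active = mean inhibition of at least 30% with at least half of replicates also reaching 30%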
# Rtt109 HAT inh: inhibitors of C. albicans Rtt109/Vps75 HAT, primary screen, biochemical, ThioGlo CoA-SH fluorescence, plate reader; AID 540336, 2011; Histone acetyltransferase RTT109 (Candida albicans (strain SC5314 / ATCC MYA-2876)), …; 330,000 tested, 0.16% active; purified Rtt109/Vps75, 4 h; inhibition, % at 34.9 µM;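 active = inhibition of at least 50% in every replicate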
# CDK5 inh: inhibitors of human CDK5/p35 kinase, primary screen, biochemical, single concentration; inhibition, % at 10 µM; AID 488839, 2010; Cyclin-dependent kinase 5 (Homo sapiens) + Cyclin-dependent kinase 5 activator 1 (Homo …; Recombinant CDK5/p35, ADP-Glo luminescence, 60 min; 330,000 tested, 0.01% active;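 active = highest replicate inhibition of at least 50% and at least 75% of replicates reaching 50%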
# Target sequence (Q00535 whole entry, looked up): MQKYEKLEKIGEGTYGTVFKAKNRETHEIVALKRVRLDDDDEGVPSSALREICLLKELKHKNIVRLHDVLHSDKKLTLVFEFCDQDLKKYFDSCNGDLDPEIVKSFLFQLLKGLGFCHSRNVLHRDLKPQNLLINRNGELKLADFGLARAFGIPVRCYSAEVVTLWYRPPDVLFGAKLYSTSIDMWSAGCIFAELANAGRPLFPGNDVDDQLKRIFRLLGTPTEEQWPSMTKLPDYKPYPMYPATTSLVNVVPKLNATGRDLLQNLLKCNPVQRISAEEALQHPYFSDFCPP
# Target sequence (Q15078 whole entry, looked up): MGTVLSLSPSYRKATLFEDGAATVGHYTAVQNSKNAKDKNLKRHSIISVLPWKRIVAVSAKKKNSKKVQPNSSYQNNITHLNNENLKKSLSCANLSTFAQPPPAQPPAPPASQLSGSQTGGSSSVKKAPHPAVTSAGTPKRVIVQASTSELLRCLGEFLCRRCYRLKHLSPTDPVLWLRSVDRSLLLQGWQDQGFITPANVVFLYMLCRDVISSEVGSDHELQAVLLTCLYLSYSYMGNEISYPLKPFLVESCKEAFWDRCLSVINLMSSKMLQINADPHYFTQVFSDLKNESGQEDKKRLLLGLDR
# CAL PDZ FP-2: CAL PDZ peptide-binding inhibitors, primary screen, biochemical, fluorescence polarization, Cer-tagged CAL PDZ, HTS; AID 504414, 2011; Golgi-associated PDZ and coiled-coil motif-containing protein (Homo sapiens), Q9HD26; purified CAL PDZ, TMR-peptide fluorescence polarization, 1 h; inhibition, % at 20 µM; 330,000 tested, 0.02% active;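 active = highest replicate inhibition of at least 40%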
#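 material = purified tagged CAL PDZ domain construct (CerCALP) | buffer or medium = sodium phosphate/NaCl buffer pH 7.4 with TCEP, IgG, Thesit | reagent = TMR-labelled reporter peptide T*-PRC34 bound in PDZ groove | incubation = 1 h room-temperature incubation prior to read | measured by = fluorescence polarization (mP) | evaluation = percent inhibition from loss of millipolarization | control set = unlabelled peptide and DMSO controls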
# Numbers stand for hits; – = inactive; · = not tested or not shown.
SMILES,dFosB act,DYRK1A inh,CAL PDZ FP-1,Rtt109 HAT inh,CDK5 inh,CAL PDZ FP-2
Clc1ccccc1OCc1nn2c(-c3ccncc3)nnc2s1,–,–,–,–,–,–
CCCn1nc(NS(=O)(=O)c2ccccc2)c2cc3ccccc3nc21,–,–,58.4,–,–,–
CS(=O)(=O)Nc1ccc(C2=NN(C(=O)c3ccco3)C(c3ccco3)C2)cc1 (stereo not given),–,–,32.6,–,–,–
Cc1sc(NC(=O)c2ccco2)c(C(c2cccnc2)N2CCC(C)CC2)c1C (stereo not given),–,–,42.8,–,–,–
COC(=O)c1c(NC(=O)CS(=O)(=O)c2ccccc2)sc(C)c1C,–,–,45.3,–,–,–
O=C(COC(=O)c1cccs1)Nc1ccc(F)c(F)c1,–,·,–,–,–,–
O=C(Nc1ccccc1C(=O)N/N=C/c1ccccc1)c1ccco1,88,–,–,–,–,–
O=S1(=O)NC(=NCCc2ccccn2)c2ccccc21,–,–,–,–,–,–
Cc1ccc(C(=O)OCC(=O)NC(C)c2ccccc2)s1 (stereo not given),–,–,–,–,–,–
COc1ccc(COCC(O)CN2CCOCC2)cc1OC (stereo not given),–,–,–,–,–,–
COc1ccccc1C(=O)O/N=C(\N)c1ccccn1,–,·,–,–,–,–
O=C(Nc1ccc(Cl)cc1)N1CCc2ccccc2C1,–,–,43,–,–,–
CSc1nc(N)nc2c1ncn2CC(=O)NCc1ccc2c(c1)OCO2,20,–,–,–,–,–
O=C1c2ccccc2C(=O)N1Cc1nc2ccccc2c(=O)n1CCCn1ccnc1,–,–,–,–,–,–
COc1ccc(/C=C2/SC(=S)N(CCCC(=O)Nc3ccccc3C(=O)O)C2=O)cc1,–,–,–,–,–,–
Cc1cccc(NC(=S)NCc2ccc3c(c2)OCO3)c1C,–,–,50.1,–,–,–
CCc1ccccc1S(=O)(=O)Cc1ccc(C(=O)NCc2cccs2)o1,–,–,–,–,–,–
O=C(Cn1ncc2c([nH]c3ccccc32)c1=O)N1CCOCC1,–,–,39,–,–,–
O=C(NCc1ccco1)c1cccc(NS(=O)(=O)c2ccccc2F)c1,–,–,·,–,–,–
Cc1ccc(S(=O)(=O)Nc2ccccc2CNC2CCCCC2)cc1,–,–,·,–,–,–
Cc1nn(Cc2ccccc2)c(Cl)c1C(=O)NCc1ccco1,–,–,59.2,–,–,–
[O-][n+]1cccc2cccc(O)c21,–,–,48.9,–,–,–
NC(=O)C1CCN(c2nc(-c3cccnc3)cs2)CC1,33,–,–,–,–,–
COc1ccccc1C(=O)NCCC(=O)NCC1CCCCC1,–,–,79.4,–,–,–
CCCCNS(=O)(=O)c1ccc2nc(SCC(=O)Nc3sccc3C#N)[nH]c2c1,–,–,35.3,–,–,·
SMILES,dFosB act,DYRK1A inh,CAL PDZ FP-1,Rtt109 HAT inh,CDK5 inh,CAL PDZ FP-2
COc1ccc(CCNC/C=C/c2ccccc2)cc1,–,–,50.8,–,–,–
N#Cc1ccc(CSCC(=O)NN=C2CCCC2)cc1,–,–,–,–,–,–
COc1ccc(/C=N/n2c(-c3ccccc3)n[nH]c2=S)cc1,–,–,–,–,–,–
CN(c1ccc(Cl)cc1)S(=O)(=O)c1nnc(NC(=O)c2ccco2)s1,–,–,–,–,–,–
COc1ccc(CC(=O)Nc2cccc(-c3nnc(-c4ccco4)o3)c2)cc1,66.5,–,–,–,–,–
COc1cccc(CN2CC(C(=O)NCCCc3ccc(C)cc3)CCC2=O)c1 (stereo not given),–,–,100.0,–,–,–
O=C(N[C@@H](Cc1c[nH]c2ccccc12)C(=O)O)C1CCN(S(=O)(=O)c2ccc(Cl)cc2)CC1,–,–,32.2,–,–,–
CCOC(=O)c1c(C)[nH]c(C)c1C(=O)COC(=O)C1CC(=O)N(CCc2ccccc2)C1 (stereo not given),–,–,35.8,–,–,–
CC(C)(CN1CCCC1)NC(=O)C1CCC(=O)N(CCCN2CCOCC2)C1 (stereo not given),–,–,91.9,–,–,–
CCOC(=O)c1ccc(N2C(=O)CC(SCC(=O)Nc3ccc(S(N)(=O)=O)cc3)C2=O)cc1 (stereo not given),–,·,–,·,–,–
O=Nc1c(O)c2ccccc2c2ccccc12,–,53.7,–,–,–,–
C=CC(C)(C)c1c2occc2c(O)c2ccc(=O)oc12,–,–,–,–,–,–
O=C(COC(=O)Cc1ccccc1F)Nc1ccc2[nH]c(=O)[nH]c2c1,–,–,–,–,–,–
CC(=O)N(c1nnc(-c2ccc(C)cc2)s1)C1CCCC1,–,–,–,–,–,–
CC(C)C(=O)Nc1cccc(C(=O)N2CCCCC2C)c1 (stereo not given),–,–,–,–,–,–
CCn1cc(CN2CCCC(C(=O)Nc3cccc(-c4cc5ccccc5[nH]4)c3)C2)cn1 (stereo not given),–,–,51.5,–,–,–
COc1ccc(Br)cc1CNc1ccc2[nH]c(=O)[nH]c2c1,–,–,67,–,–,–
C/C(Cl)=C\Cn1c(O)c(N=NC(N)=S)c2ccccc21,–,–,75.6,–,–,–
COC(=O)CCS(=O)(=O)c1nc(-c2ccccc2)cc(C(F)(F)F)n1,–,–,–,67.6,–,–
COCc1cc(CN2CCN(CCc3ccccc3)C(CCO)C2)ccc1OC (stereo not given),–,–,–,–,–,–
CCOC(=O)N1CCN(C(=O)c2ccc3c(c2)sc2nc(-c4ccc(OC)cc4)cn23)CC1,–,–,38.2,–,–,–
Cc1ccc(F)c(NC(=O)C2CCCCC2C(=O)O)c1 (stereo not given),–,·,–,–,–,–
Cc1cc(/C=C\c2nc(O)c([N+](=O)[O-])c(=O)[nH]2)c(C)n1-c1ccccc1,–,–,–,–,–,–
NC(=O)C1CCN(c2nc(-c3cccc(N)c3)cs2)CC1,–,–,–,–,–,–
O=C(c1cc2nc(-c3ccco3)cc(C(F)(F)F)n2n1)N1CCCCCC1,–,–,–,–,–,–
